# The source made the active and inactive calls. No cut-off for these calls is given here.
# Key:
# [1] = Cytotoxicity against human HuH7 cells assessed as growth inhibition after 72 hrs by sulforhodamine B assay; assay type: functional, cell-based, Huh-7; conditions: Homo sapiens, Huh-7, 72 h; read-out: IC50
# Summary of the method: (§1)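 Cells were grown at 37°C, 5% CO2 in DMEM with 10% FBS. They were seeded at 1000–3000 cells/well, grown 24 h, then exposed to compound at 2.5–40 µM for 72 h. Cells were fixed in 10% TCA for 1 h at 4°C, stained with 0.4% SRB in 1% acetic acid for 10 min, and the dye solubilized in 10 mM Tris. Absorbance was read at 515 nm; runs were in triplicate; IC50 was calculated, with fits of R2 0.8–1 accepted.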
# Huh-7 [2] = experiment: Induction of oxidative stress in human HuH7 cells assessed as ROS accumulation at 10 uM after 48 hrs by DCFH-DA staining based fluorescence microscopy; assay type: functional, cell-based
# Summary of the method: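 Cells in 6-well dishes were treated with 10 µM compound or DMSO for 48 h. They were washed in PBS and stained for 15 min at 37°C in the dark with DCFH-DA solution (1 mM DCFH-DA, 10 mM glucose, 10 mM HEPES in PBS). After three PBS washes, cells were viewed by fluorescence microscopy. Selenium-deficient serum-free medium culture served as the positive control.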
# [3] = Cytotoxicity against human Mahlavu cells assessed as growth inhibition after 72 hrs by sulforhodamine B assay; assay type: functional, cell-based; conditions: Homo sapiens, Mahlavu, 72 h; read-out: IC50; summary of the method: as §1
# Huh-7 [4] = experiment: Induction of apoptosis in human HuH7 cells assessed as nuclear condensation at 10 uM after 48 hrs by Hoechst 33258 staining-based immunofluorescence microscopy; assay type: functional, cell-based
# Summary of the method: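 Cells on coverslips were incubated overnight, then treated with 10 µM compound or DMSO for 48 h. They were washed in ice-cold PBS, fixed in cold methanol for 10 min, and stained with 1 µg/mL Hoechst 33258 for 5 min in the dark. Nuclei were examined by fluorescence microscopy with a 40x objective.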
# [5] = target: T1, Mitogen-activated protein kinase kinase kinase 5 (Homo sapiens) (UniProt Q99683); experiment: Activation of ASK1 in human HuH7 cells assessed as Ser966 phosphorylation after 24 to 48 hrs by Western blot analysis; assay type: cell-based; conditions: Huh-7
# T1 sequence (whole entry): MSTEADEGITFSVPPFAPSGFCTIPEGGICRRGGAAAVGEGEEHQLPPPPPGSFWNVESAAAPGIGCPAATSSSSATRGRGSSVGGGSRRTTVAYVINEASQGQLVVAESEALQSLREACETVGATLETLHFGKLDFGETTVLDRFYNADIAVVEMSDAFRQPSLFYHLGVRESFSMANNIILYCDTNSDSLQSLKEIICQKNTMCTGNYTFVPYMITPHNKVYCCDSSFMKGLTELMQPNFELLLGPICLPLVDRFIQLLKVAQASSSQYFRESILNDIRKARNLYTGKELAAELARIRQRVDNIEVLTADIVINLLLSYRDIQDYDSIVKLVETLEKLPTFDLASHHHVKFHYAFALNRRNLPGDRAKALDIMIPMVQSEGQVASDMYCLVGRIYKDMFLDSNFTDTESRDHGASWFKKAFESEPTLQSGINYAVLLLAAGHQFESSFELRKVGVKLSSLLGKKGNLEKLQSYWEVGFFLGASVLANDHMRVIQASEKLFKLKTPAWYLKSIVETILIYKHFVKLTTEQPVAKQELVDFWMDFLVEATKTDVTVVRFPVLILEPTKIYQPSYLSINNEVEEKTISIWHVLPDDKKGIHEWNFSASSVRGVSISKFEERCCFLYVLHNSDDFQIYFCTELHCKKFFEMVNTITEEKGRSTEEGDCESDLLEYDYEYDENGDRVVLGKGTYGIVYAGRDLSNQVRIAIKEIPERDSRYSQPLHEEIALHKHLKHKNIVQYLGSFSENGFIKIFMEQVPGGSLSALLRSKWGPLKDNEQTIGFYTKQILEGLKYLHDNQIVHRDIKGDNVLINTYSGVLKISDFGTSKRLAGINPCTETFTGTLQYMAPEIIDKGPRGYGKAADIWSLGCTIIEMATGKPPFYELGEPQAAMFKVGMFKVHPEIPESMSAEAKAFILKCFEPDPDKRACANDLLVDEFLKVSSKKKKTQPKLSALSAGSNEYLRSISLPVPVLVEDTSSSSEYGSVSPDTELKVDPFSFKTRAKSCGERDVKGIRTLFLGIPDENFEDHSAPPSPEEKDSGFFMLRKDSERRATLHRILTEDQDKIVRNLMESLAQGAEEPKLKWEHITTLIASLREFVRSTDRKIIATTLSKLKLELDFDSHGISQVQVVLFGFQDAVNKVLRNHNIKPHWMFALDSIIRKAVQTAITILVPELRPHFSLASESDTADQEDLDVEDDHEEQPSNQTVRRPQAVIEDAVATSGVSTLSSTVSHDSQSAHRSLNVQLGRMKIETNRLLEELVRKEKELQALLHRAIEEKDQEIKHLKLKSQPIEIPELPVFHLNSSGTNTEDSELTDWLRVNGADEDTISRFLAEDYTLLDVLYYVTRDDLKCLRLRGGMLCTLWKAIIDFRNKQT
# Summary of the method: (§2)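 Cells were exposed to compound or DMSO control for 24 or 48 h. Lysates were loaded at […] protein per lane and immunoblotted with antibodies diluted 1:100 to 1:500 in 5% BSA-TBS-T. Targets were p-Akt (Ser473), Akt, p-GSK3-α/β (Ser21/9), GSK3-α/β, SAPK/JNK, p-SAPK/JNK (Thr183/Tyr185), PARP, p-β-catenin, β-catenin, cyclin D1, p-ASK1 (S83) and p-ASK1 (S966). Actin served as the loading control.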
# HepG2 = experiment: Cytotoxicity against human HepG2 cells assessed as growth inhibition after 72 hrs by sulforhodamine B assay; assay type: functional, cell-based; conditions: Homo sapiens, HepG2, 72 h; read-out: IC50; summary of the method: as §1
# [6] = target: RAC-alpha serine/threonine-protein kinase (Homo sapiens) (UniProt P31749); experiment: Inhibition of Akt phosphorylation in human HuH7 cells after 24 to 48 hrs by Western blot analysis; assay type: cell-based; conditions: Huh-7; summary of the method: as §2
# [7] = target: T1, Mitogen-activated protein kinase kinase kinase 5 (Homo sapiens); experiment: Activation of ASK1 in human HuH7 cells assessed as SAPK/JNK phosphorylation after 24 to 48 hrs by Western blot analysis; assay type: cell-based; conditions: Huh-7; summary of the method: as §2
# [8] = target: Glycogen synthase kinase-3 beta (Homo sapiens) (UniProt P49841); experiment: Inhibition of GSK3beta phosphorylation in human HuH7 cells after 24 to 48 hrs by Western blot analysis; assay type: cell-based; conditions: Huh-7; summary of the method: as §2
# [9] = Cytotoxicity against human Hep3B cells assessed as growth inhibition after 72 hrs by sulforhodamine B assay; assay type: functional, cell-based, Hep 3B2; conditions: Homo sapiens, Hep3B, 72 h; read-out: IC50; summary of the method: as §1
# Mahlavu = experiment: Induction of apoptosis in human Mahlavu cells assessed as decrease in cyclin D1 level after 24 to 48 hrs by Western blot analysis; assay type: functional, cell-based; summary of the method: as §2
# [10] = Effect on un-phosphorylated beta-catenin level in human HuH7 cells after 24 to 48 hrs by Western blot analysis; assay type: ADME, cell-based; conditions: huh-7; summary of the method: as §2
# Glycogen synthase kinase-3 beta (Homo sapiens), sequence (P49841 whole entry, looked up): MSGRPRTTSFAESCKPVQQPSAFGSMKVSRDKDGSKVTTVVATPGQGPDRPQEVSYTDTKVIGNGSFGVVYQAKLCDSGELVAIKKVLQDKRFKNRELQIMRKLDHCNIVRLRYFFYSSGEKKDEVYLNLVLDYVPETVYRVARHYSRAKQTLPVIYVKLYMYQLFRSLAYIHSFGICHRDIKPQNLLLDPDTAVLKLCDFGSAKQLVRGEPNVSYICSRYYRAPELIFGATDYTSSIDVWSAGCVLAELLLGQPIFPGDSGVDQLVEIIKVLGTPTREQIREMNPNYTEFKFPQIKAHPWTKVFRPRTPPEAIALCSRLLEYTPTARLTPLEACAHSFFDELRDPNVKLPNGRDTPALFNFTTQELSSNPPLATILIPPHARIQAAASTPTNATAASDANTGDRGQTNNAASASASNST
# RAC-alpha serine/threonine-protein kinase (Homo sapiens), sequence (P31749 whole entry): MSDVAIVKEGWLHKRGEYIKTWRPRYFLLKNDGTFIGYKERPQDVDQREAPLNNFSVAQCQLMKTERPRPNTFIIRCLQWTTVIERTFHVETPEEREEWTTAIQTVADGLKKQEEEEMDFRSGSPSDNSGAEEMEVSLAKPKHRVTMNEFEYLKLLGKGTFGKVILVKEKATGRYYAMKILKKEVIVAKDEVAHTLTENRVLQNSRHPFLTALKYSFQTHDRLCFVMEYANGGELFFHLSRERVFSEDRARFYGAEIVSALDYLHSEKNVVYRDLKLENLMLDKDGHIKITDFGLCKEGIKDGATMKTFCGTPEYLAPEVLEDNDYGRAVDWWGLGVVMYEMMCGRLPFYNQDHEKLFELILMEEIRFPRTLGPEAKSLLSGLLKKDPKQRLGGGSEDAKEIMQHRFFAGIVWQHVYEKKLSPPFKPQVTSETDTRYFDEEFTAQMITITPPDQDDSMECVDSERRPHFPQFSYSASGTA
Activity [5],inhibition [6],Activity [7],inhibition [8],Structure (SMILES),IC50 [1] [µM],Activity (Huh-7 [2]),IC50 [3] [µM],Activity (Huh-7 [4]),IC50 (HepG2) [µM],IC50 [9] [µM],Activity (Mahlavu),Activity [10]
Active,Active,Active,Active,COc1ccc(C2=Nn3c(nnc3C(C)c3ccc(CC(C)C)cc3)SC2)cc1 (centres undefined),3.7,Active,13.6,Active,3.8,6.5,Active,Non-toxic
Active,Active,Active,Active,Cc1ccc(C2=Nn3c(nnc3C(C)c3ccc(CC(C)C)cc3)SC2)cc1 (centres undefined),5,Active,8.5,Active,7.3,5.3,Active,Non-toxic

# Source: ChEMBL document CHEMBL3751842, “Novel triazolothiadiazines act as potent anticancer agents in liver cancer cells through Akt and ASK-1 proteins” (Bioorg Med Chem, 2016)
